Arrestin-AP2 inh: inhibitors of beta-arrestin/AP2 binding, primary screen, biochemical, GPCR trafficking, flow cytometry. beta-arrestin 1 C-terminal peptide binding to AP2 beta2-adaptin appendage (human). inhibition, % at 10 µM. 0.31% of 340,000 active. FITC-arrestin peptide / GST-AP2 beads; AP2 beta2 appendage carries R879A mutation. AID 504490, 2011;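 active means inhibition above a set limit, near 3 SD of compounds lacking own fluorescence, cut at about 54% in these data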;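 further: plate controls were DMSO wells for no effect and 5 µM unlabelled arrestin peptide for full effect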
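System: GST-AP2 R879A glutathione beads | Also added: FITC-arrestin peptide, 50 nM | Times: 12 min plus 1 h, RT | Signal: Bead flow cytometry, FITC channel | Buffer or medium: PBS with 0.05% Tween 20 and 0.1% BSA | Read-out basis: Percent drop in bead-associated FITC signal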
PAX8 reporter: inhibitors of PAX8-driven TPO luciferase reporter, primary screen, RMG-I cells, single concentration; SteadyGlo, 24 h; inhibition, % at 12.6 µM; 1.2% of 360,000 active;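 active means mean replicate inhibition at least 60% with every replicate also reaching 60%; inconclusive means only one of the two criteria is met; inactive means mean below 60% and not all replicates reaching 60%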;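 further: luciferase light reporting Pax8 driven TPO promoter activity; plate controls were median of neutral control wells for no effect and mitoxantrone controls for full effect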
PfHsp90 yeast 2: growth inhibition of PfHsp90-expressing yeast, primary screen, antimalarial PfHsp90 inhibitor project, S. cerevisiae, BacTiter-Glo luminescence, single point, set 2; BacTiter-Glo ATP, 48 h; yeast lacking PDR1 and PDR3 efflux regulators; inhibition, % at 9.4 µM; 0.32% of 310,000 active; AID 504621, 2011;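 active means every replicate shows inhibition above about 80%, whatever the replicate mean, limit read from the data; inconclusive means mean inhibition reaches the set limit but some replicate falls short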;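 further: 0% = DMSO neutral controls and 100% = 20 µM radicicol positive controls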
Rtt109 HAT inh: inhibitors of C. albicans Rtt109/Vps75 HAT, primary screen, biochemical, ThioGlo CoA-SH fluorescence, plate reader; Histone acetyltransferase RTT109 (Candida albicans (strain SC5314 / ATCC MYA-2876)), …; purified Rtt109/Vps75, 4 h; inhibition, % at 34.9 µM; 0.16% of 330,000 active;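 active means inhibition of at least 50% in every replicate; inconclusive means best replicate reaches 50% inhibition but some replicates fall short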
Target sequence (Q5AAJ8 whole entry, looked up): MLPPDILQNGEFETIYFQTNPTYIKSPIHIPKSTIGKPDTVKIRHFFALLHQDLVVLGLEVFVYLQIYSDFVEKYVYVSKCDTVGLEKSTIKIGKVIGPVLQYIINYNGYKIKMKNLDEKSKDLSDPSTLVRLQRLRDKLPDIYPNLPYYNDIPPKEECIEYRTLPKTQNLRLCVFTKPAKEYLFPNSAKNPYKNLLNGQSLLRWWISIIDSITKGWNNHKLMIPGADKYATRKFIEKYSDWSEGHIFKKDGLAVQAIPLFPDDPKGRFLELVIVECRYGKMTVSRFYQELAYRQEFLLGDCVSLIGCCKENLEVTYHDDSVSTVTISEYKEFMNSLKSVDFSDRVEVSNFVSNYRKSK
Glyco luc inh: increase of ERlucT glycosylation luciferase signal, primary screen, N-linked glycosylation inhibitor project, D54 ERlucT cells, luminescence, set 2; D54 ERlucT glycosylation luciferase reporter, 24 h; percent of 100 nM tunicamycin response; reporter increase, % at 12.5 µM; 0.23% of 360,000 active; AID 588692, 2011;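 active means mean luciferase reporter signal, scaled so untreated is 0 and the glycosylation-blocking control 100, at or above a set limit in every replicate; inconclusive means mean reaches the limit but not every replicate does; inactive means mean below the limit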;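 further: luciferase carries N-glycosylation sites so blocking glycosylation raises the light; 0% = median of neutral control wells and 100% = median of 100 nM tunicamycin wells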
Env fusion inh: inhibitors of HIV-1 Env-driven cell-cell fusion, primary screen, HeLa-JRFL effector, CEM21 target cells, luciferase. 1.1% of 360,000 active. inhibition, % at 12.3 µM;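 active means mean replicate inhibition score of at least 50 and every replicate individually at or above 50; inconclusive means only one of the two criteria met; inactive means mean below 50 and not all replicates reaching 50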;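 further: 0% = plate neutral controls and 100% = maraviroc near 300 nM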
The depositor's hits bear a star; i = inactive; u = inconclusive; x = no result shown; ! = a repeat was not active; [ ] = dose if it differs, or a comment. An excerpt weighted towards active compounds, which were near 2.3% of everything screened.

SMILES | Arrestin-AP2 inh | PAX8 reporter | PfHsp90 yeast 2 | Rtt109 HAT inh | Glyco luc inh | Env fusion inh
C[C@@H]1CN([C@@H](C)CO)C(=O)c2cc(C3=CCCCC3)cnc2O[C@H]1CN(C)Cc1ccncc1 | x | x | x | x | x | 10[16.7 µM]
Cc1cc(C)c(S(=O)(=O)c2ccc(Cl)cc2)c(Cl)n1 | 37 | 9 | 67 | -4 | -1 | 4
CCOC(=O)C1(Cc2ccccc2)CCCN(C(=O)c2cn[nH]c2)C1 (stereo not drawn) | 7 | -5 | -30 | -8 | 0 | 4
C[C@H](CO)N1C[C@H](C)[C@H](CN(C)C(=O)Nc2cccc3ccccc23)Oc2ccc(N(C)C)cc2CC1=O | x | 12 | x | x | x | 11[16.7 µM]
COc1ccc(-c2cnc3c(c2)C(=O)N([C@H](C)CO)C[C@H](C)[C@H](CN(C)C(=O)NC2CCCC2)O3)cc1 | x | 0 | x | x | x | -7[16.7 µM]
Clc1ccc2nc(C3CCN(Cc4nnnn4C4CCCCC4)CC3)[nH]c2c1 | 7 | 10 | x | 32 | 1 | 36
CO[C@H](CN(C)S(=O)(=O)c1ccc(Cl)cc1)[C@H](C)CN([C@H](C)CO)S(=O)(=O)c1cccc(Cl)c1 | x | 3 | x | x | x | 56*[16.7 µM]
CC(C)CNC(=O)[C@@H]1c2ccccc2C(=O)N(CC23CC4CC(CC(C4)C2)C3)[C@H]1c1ccc(CO)cc1 | x | -6 | x | x | x | 61*[16.7 µM]
FC(F)(F)c1ccc(N2CCN(c3cc(-c4ccccc4)nc4ncnn34)CC2)nc1 | -9 | x | -56 | -4 | 1 | 77*
Cc1ccc(-c2ccc(C3[C@@H]4CN(C(=O)Nc5ccc(C(F)(F)F)cc5)C[C@H]3N4)cc2)cc1 (stereo partly drawn) | x | 91*! | x | x | x | x
Cc1ccc(S(=O)(=O)N(C)C[C@H]2OCCCC[C@H](C)Oc3ccc(NS(=O)(=O)c4cn(C)cn4)cc3C(=O)N([C@@H](C)CO)C[C@H]2C)cc1 | x | -16 | x | x | x | 0[16.7 µM]
O=C(N[C@@H]1C=C[C@@H](CC(=O)N2CCCCC2)O[C@H]1CO)c1ccccn1 | x | 7 | x | x | x | 9[16.7 µM]
CCS(=O)(=O)c1ncc(Cl)c(C(=O)Nc2ccc(S(=O)(=O)N(C)c3ccccc3)cc2)n1 | 17 | 110* | 4 | 12 | -18 | u
O=C1CN(S(=O)(=O)Cc2ccccc2)C[C@H]2[C@H](c3ccc(C#Cc4ccc(F)cc4)cc3)[C@H](CO)N12 | x | 99* | x | x | x | x
COc1ccccc1-c1ccc2c(c1)O[C@H](CN(C)S(=O)(=O)c1ccc(F)cc1)[C@H](C)CN([C@H](C)CO)S2(=O)=O | x | 42 | x | x | x | x
O=C(NCc1cccs1)C(Cc1ccccc1)NS(=O)(=O)c1cccs1 (stereo not drawn) | -11 | x | x | 0 | -1 | 55*
O=C(Cn1cc(C(=O)c2cccs2)c2ccccc21)NCc1ccc2c(c1)OCO2 | -4 | 13 | -11 | 3 | 0 | 57*
C[C@@H]1CN([C@H](C)CO)C(=O)c2cc(NC(=O)CCC(F)(F)F)ccc2O[C@@H](C)CCCCO[C@@H]1CN(C)Cc1ccc(C(F)(F)F)cc1 | x | 83* | x | x | x | 18[16.7 µM]
Cc1ccc(S(=O)(=O)[N-]c2nc3ccccc3nc2-n2cc[n+](Cc3ccccc3)c2)cc1 | 34 | 18 | 11 | 9 | 43* | -103
O=C(NC(Nc1nc2ccc([N+](=O)[O-])cc2s1)(C(F)(F)F)C(F)(F)F)c1ccccc1Cl | 2 | 101* | 7 | -3 | -7 | 25
CCN(CC)CCNc1nc2cc(OC)c(OC)cc2c2nc(-c3ccccc3)nn12 | 6 | -2 | x | u | 71* | -62
N#CC(C#N)=C(Nc1ccc(F)cc1)SCc1cccc(Br)c1 | 38 | 85* | -13 | 7 | -15 | 65*
O=C(Nc1ccc(OC(F)F)cc1)Nc1cccc(C(F)(F)F)c1 | -4 | x | 17 | 3 | -17 | 75*
COc1ccc2cc(C3CC=C(CO)CN3S(=O)(=O)c3ccccc3[N+](=O)[O-])n(C(=O)OC(C)(C)C)c2c1 (stereo not drawn) | x | 18 | x | x | x | 65*
COc1ccc(N2CCN(C(=O)Cc3nn(C)c(=O)c4ccccc34)CC2)cc1 | 5 | x | x | -12 | 0 | 61*
SMILES | Arrestin-AP2 inh | PAX8 reporter | PfHsp90 yeast 2 | Rtt109 HAT inh | Glyco luc inh | Env fusion inh
COc1ccc(NC(=O)Nc2ccc3c(c2)C(=O)N([C@H](C)CO)C[C@@H](C)[C@H](CN(C)Cc2ccc(C(F)(F)F)cc2)OCCCC[C@H](C)O3)cc1 | x | 81* | x | x | x | 35[16.7 µM]
COc1ccc(CN(C)C[C@@H]2OCCCC[C@H](C)Oc3ccc(NC(=O)Nc4ccc(C(F)(F)F)cc4)cc3C(=O)N([C@H](C)CO)C[C@@H]2C)cc1 | x | 108* | x | x | x | 22[16.7 µM]
COc1ccc(NC(C)=[N+](C)CCNS(=O)(=O)c2ccc(Cl)cc2)cc1Cl | -23 | -4 | -29 | 2 | -3 | i
C[C@@H]1CCCCO[C@@H](CN(C)Cc2ccc(Cl)c(Cl)c2)[C@H](C)CN([C@@H](C)CO)C(=O)c2cc(NC(=O)NC3CCCCC3)ccc2O1 | x | 68* | x | x | x | 22[16.7 µM]
C[C@@H]1CN([C@H](C)CO)C(=O)c2cc(C3=CCCC3)cnc2O[C@@H]1CN(C)C(=O)c1cccnc1 | x | -1 | x | x | x | -7[16.7 µM]
O=C(CSc1nnc(COc2ccc(Cl)cc2)o1)N(c1ccccc1)C1CCS(=O)(=O)C1 (stereo not drawn) | x | 37 | x | x | -2 | 65*
Cc1cccc(NC(=O)CSCC(=O)Nc2cc(C(F)(F)F)ccc2N2CCOCC2)c1 | x | 2 | x | x | 1 | 69*
CCC(/C=C1\Sc2ccc(OC)cc2N1CCO)=C\c1sc2ccc(OC)cc2[n+]1CCO | 77* | 16 | 49 | 114* | -9 | -18
Cc1noc(C)c1NC(=O)N[C@H]1CC[C@H](CC(=O)Nc2ccccc2)O[C@@H]1CO | x | x | x | x | x | -12[16.7 µM]
Cc1cc(/C=N/n2cnnc2)c(C)n1-c1ccc(OCc2ccc(F)cc2)cc1 | 8 | x | -156 | 10 | -7 | 66*
O=C(C[C@H]1C=C[C@@H](NC(=O)Nc2ccc(C(F)(F)F)cc2)[C@@H](CO)O1)NCCN1CCCC1 | x | -10 | x | x | x | 18[16.7 µM]
Cc1nn(-c2ccccc2)c(Cl)c1C(=O)NCC(=O)O | 12 | x | 24 | 8 | 1 | x
COc1ccc(CN(C)C[C@H]2OCCCC[C@@H](C)Oc3ccc(NC(=O)Nc4ccc(F)cc4)cc3C(=O)N([C@@H](C)CO)C[C@@H]2C)cc1 | x | 85* | x | x | x | -77[16.7 µM]
C[C@@H]1CCCCO[C@@H](CN(C)Cc2ccc(Cl)c(Cl)c2)[C@@H](C)CN([C@H](C)CO)C(=O)c2cc(NC(=O)CCC(F)(F)F)ccc2O1 | x | 67*! | x | x | -2 | -51
C[C@@H]1CN([C@H](C)CO)C(=O)c2cc(NC(=O)Cn3cnnn3)ccc2O[C@H]1CN(C)S(=O)(=O)c1ccc(Cl)cc1 | x | x | x | x | x | -9[16.7 µM]
COc1ccc(NC(=O)N[C@H]2CC[C@@H](CCNS(=O)(=O)c3ccccc3F)O[C@H]2CO)cc1 | x | 3 | x | x | x | 12[16.7 µM]
C[C@@H]1CN([C@H](C)CO)C(=O)Cc2cc(NS(=O)(=O)c3ccc(Cl)cc3)ccc2O[C@@H]1CN(C)C(=O)Nc1cccc2ccccc12 | x | x | x | x | x | -4[16.7 µM]
C[C@@H]1CN([C@@H](C)CO)C(=O)c2cc(NC(=O)Nc3ccc(F)cc3)ccc2O[C@@H]1CN(C)Cc1ccc(C(F)(F)F)cc1 | x | 70* | x | x | x | x
COc1ccc(CN(C)C[C@@H]2Oc3ccc(NC(=O)Nc4ccc(OC)cc4)cc3C(=O)N([C@H](C)CO)C[C@@H]2C)cc1 | x | -7 | x | x | x | 63*[16.7 µM]

Screening data from PubChem.
